# Data reported in ChEMBL document CHEMBL1275449, “Potent in vitro antifungal activities of naturally occurring acetylenic acids” (Antimicrob Agents Chemother, 2008).
# pIC50: −log10 of the molar value. Active and inactive are the calls of the source. The calls are words filed in the database; no cut-off is given here.
# Columns and labels:
# [1] = test system: Trichophyton rubrum; assay: Antifungal activity against Trichophyton rubrum ATCC 10218 by CLSI method; format: functional, organism-based
# Method in brief: (§1)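 Growth scraped from 1- to 6-week-old potato dextrose slants and filtered through Miracloth. Diluted in 5% Alamar blue-RPMI 1640 (MOPS pH 7.0) to 2.7 × 10⁴ CFU/ml. Eleven twofold dilutions in duplicate. Fluorescence at 544 nm excitation/590 nm emission read before and after 35°C, 5 days. IC50 fitted from percent growth. MIC taken as no detectable growth; MFC from clear or blue wells plated on PD agar.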
# [2] = test system: Trichophyton rubrum; assay: Antifungal activity against Trichophyton rubrum ATCC MYA-4438 by CLSI method; format: functional, organism-based; method in brief: as §1
# [3] = test system: Trichophyton mentagrophytes; assay: Antifungal activity against Trichophyton mentagrophytes ATCC 9533 by CLSI method; format: functional, organism-based; method in brief: as §1
# [4] = test system: Candida tropicalis; assay: Antifungal activity against Candida tropicalis ATCC 750 after 48 hrs by CLSI method; format: functional, organism-based; details: ATCC 750, 48 h
# Method in brief: (§2)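 Yeast suspensions made from 3-5 colonies off 24-72 h SD agar plates in saline. They were diluted by OD630 standard curve in RPMI 1640 (0.2% dextrose, 0.03% glutamine, 0.165 M MOPS, pH 7.0) to 1.5 × 10³ CFU/ml. Twofold dilutions (11 concentrations, 20% DMSO-saline) run in duplicate. OD530 read before and after 35°C, 48 h. Line values are top test concentrations; no-growth endpoints give MIC/MFC.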
# [5] = test system: Candida parapsilosis; assay: Antifungal activity against Candida parapsilosis ATCC 22019 after 48 hrs by CLSI method; format: functional, organism-based; details: Lodderomyces parapsilosis, ATCC 22019, 48 h; method in brief: as §2
# [6] = test system: Pichia kudriavzevii; assay: Antifungal activity against Candida krusei ATCC 6258 after 48 hrs by CLSI method; format: functional, organism-based; details: ATCC 6258, 48 h
# Method in brief: (§3)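 Candida inocula came from 24–72-h SD agar colonies suspended in saline. They were diluted by OD630 standard curve into RPMI 1640 (0.2% dextrose, 0.03% glutamine, 0.165 M MOPS, pH 7.0) to 1.5 × 10³ CFU/ml. Compounds were run as 11 twofold dilutions in 20% DMSO-saline, in duplicate, at 35°C for 48 h, with OD530 read before and after. Percent growth at the top concentration, IC50, MIC, and MFC (SD agar plating) were derived.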
# [7] = test system: Candida albicans; assay: Antifungal activity against Fluconazole resistant Candida albicans clinical isolate 17 after 48 hrs by CLSI method; format: functional, organism-based
# Method in brief: (§4)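 CLSI broth microdilution. Colonies from 24–72 h SD agar suspended in saline and sized by OD630 standard curve. Inoculum 1.5 × 10³ CFU/ml (final) in RPMI 1640 (0.2% dextrose, 0.03% glutamine, 0.165 M MOPS, pH 7.0). Twofold dilutions (11 levels) from 20% DMSO-saline, in duplicate. 35°C for 48 h, OD530 read before and after. IC50 fitted from % growth. MIC: no detectable growth. MFC: subculture onto SD agar.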
# [8] = test system: Candida albicans; assay: Antifungal activity against Fluconazole resistant Candida albicans clinical isolate 1 after 48 hrs by CLSI method; format: functional, organism-based; method in brief: as §4
# [9] = test system: Candida albicans; assay: Antifungal activity against Candida albicans ATCC 200955 after 48 hrs by CLSI method; format: functional, organism-based; details: ATCC 200955, 48 h; method in brief: as §4
# [10] = test system: Candida albicans; assay: Antifungal activity against Candida albicans ATCC 90028 after 48 hrs by CLSI method; format: functional, organism-based; details: ATCC 90028, 48 h; method in brief: as §4
# [11] = test system: Candida albicans; assay: Antifungal activity against Candida albicans ATCC 32354 after 48 hrs by CLSI method; format: functional, organism-based; details: ATCC 32354, 48 h; method in brief: as §4
# [12] = test system: Candida albicans; assay: Antifungal activity against Candida albicans ATCC 14053 after 48 hrs by CLSI method; format: functional, organism-based; details: ATCC 14053, 48 h; method in brief: as §4
# [13] = test system: Candida albicans; assay: Antifungal activity against Candida albicans ATCC 60193 after 48 hrs by CLSI method; format: functional, organism-based; details: ATCC 60193, 48 h; method in brief: as §4
# [14] = test system: Trichophyton mentagrophytes; assay: Antifungal activity against Trichophyton mentagrophytes ATCC MYA-4439 by CLSI method; format: functional, organism-based; method in brief: as §1
# [15] = test system: Cryptococcus neoformans; assay: Antifungal activity against Cryptococcus neoformans ATCC 66031 after 72 hrs by CLSI method; format: functional, organism-based; details: ATCC 66031, 72 h
# Method in brief: (§5)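 SD broth replaced RPMI because growth in RPMI was poor; other CLSI conditions were kept. Inoculum was 1.5 × 10³ CFU/ml from colonies on SD agar, checked by plating. Twofold serial dilutions (11 concentrations) in 20% DMSO-saline were tested in duplicate. OD530 was read before and after incubation at 35°C for 72 h. Percent growth gave IC50; the MIC is the lowest concentration with no detectable growth.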
# [16] = test system: Candida albicans; assay: Antifungal activity against Candida albicans ATCC 60193 at 178.3 uM after 48 hrs by CLSI method; format: functional, organism-based; method in brief: as §3
# [17] = test system: Candida albicans; assay: Antifungal activity against Candida albicans ATCC 32354 at 178.3 uM after 48 hrs by CLSI method; format: functional, organism-based; method in brief: as §3
# [18] = test system: Candida albicans; assay: Antifungal activity against Candida albicans ATCC 200955 at 178.3 uM after 48 hrs by CLSI method; format: functional, organism-based; method in brief: as §3
# [19] = test system: Candida albicans; assay: Antifungal activity against Fluconazole resistant Candida albicans isolate 1 at 178.3 uM after 48 hrs by CLSI method; format: functional, organism-based
# Method in brief: (§6)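 Candida in CLSI broth microdilution. Saline colony suspension set to 1.5 × 10³ CFU/ml (final) in MOPS-buffered RPMI 1640, pH 7.0. Test agent given as twofold serial dilutions in 20% DMSO-saline, duplicate wells. 35°C for 48 h. Growth read as OD530 before and after incubation. Percent inhibition scored at the highest test concentration.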
# [20] = test system: Candida albicans; assay: Antifungal activity against Fluconazole resistant Candida albicans isolate 17 at 178.3 uM after 48 hrs by CLSI method; format: functional, organism-based; method in brief: as §6
# [21] = test system: Nakaseomyces glabratus; assay: Antifungal activity against Candida glabrata ATCC 90030 at 178.3 uM after 48 hrs by CLSI method; format: functional, organism-based; method in brief: as §3
# [22] = test system: Candida parapsilosis; assay: Antifungal activity against Candida parapsilosis ATCC 22019 at 178.3 uM after 48 hrs by CLSI method; format: functional, organism-based; method in brief: as §2
# [23] = test system: Candida tropicalis; assay: Antifungal activity against Candida tropicalis ATCC 750 at 178.3 uM after 48 hrs by CLSI method; format: functional, organism-based; method in brief: as §2
# [24] = test system: SK-MEL; assay: Cytotoxicity against human SK-MEL cells up to 32 uM by neutral red method; format: cell-based
# Method in brief: (§7)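 Neutral red uptake cytotoxicity, top concentration 32 μM.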
# [25] = test system: KB; assay: Cytotoxicity against human KB cells up to 32 uM by neutral red method; format: cell-based; method in brief: as §7
# [26] = test system: BT-549; assay: Cytotoxicity against human BT549 cells up to 32 uM by neutral red method; format: cell-based; method in brief: as §7
# [27] = test system: SK-OV-3; assay: Cytotoxicity against human SKOV3 cells up to 32 uM by neutral red method; format: cell-based; method in brief: as §7
# [28] = test system: Vero; assay: Cytotoxicity against African green monkey Vero cells up to 32 uM by neutral red method; format: cell-based; details: chlorocebus sabaeus; method in brief: as §7
# [29] = test system: LLC-PK1; assay: Cytotoxicity against pig LLC-PK1 cells up to 32 uM by neutral red method; format: cell-based, Sus scrofa; method in brief: as §7
# [30] = test system: Mus musculus; assay: Toxicity in mouse up to 34 umol/kg/day, ip for 3 days; format: organism-based; details: in vivo, 72 h
# [31] = test system: Cryptococcus neoformans; assay: Antifungal activity against Cryptococcus neoformans ATCC 90113 at 178.3 uM after 72 hrs by CLSI method; format: functional, organism-based; method in brief: as §5
# [32] = test system: Cryptococcus neoformans; assay: Antifungal activity against Cryptococcus neoformans ATCC 66031 at 178.3 uM after 72 hrs by CLSI method; format: functional, organism-based; method in brief: as §5
# [33] = test system: Aspergillus fumigatus; assay: Antifungal activity against Aspergillus fumigatus ATCC 204305 at 178.3 uM after 48 hrs by CLSI method; format: functional, organism-based
# [34] = test system: Aspergillus fumigatus; assay: Antifungal activity against Aspergillus fumigatus ATCC 90906 at 178.3 uM after 48 hrs by CLSI method; format: functional, organism-based
# [35] = test system: Aspergillus flavus; assay: Antifungal activity against Aspergillus flavus ATCC 204304 at 178.3 uM after 48 hrs by CLSI method; format: functional, organism-based
# [36] = test system: Aspergillus niger; assay: Antifungal activity against Aspergillus niger ATCC 16404 at 178.3 uM after 48 hrs by CLSI method; format: functional, organism-based
# [37] = test system: Trichophyton rubrum; assay: Antifungal activity against Trichophyton rubrum ATCC MYA-4438 at 178.3 uM after 5 days by CLSI method; format: functional, organism-based
# [38] = test system: Aspergillus fumigatus; assay: Antifungal activity against Aspergillus fumigatus ATCC 204305 after 48 h by CLSI method; details: ATCC 204305, 48 h
smiles,measurement,setting,value
OC(Cn1cncn1)(Cn1cncn1)c1ccc(F)cc1F [FLUCONAZOLE],pIC50,[1],5.74
same,MFC,[1],163 µM
same,MIC,[1],1.9 µM
same,pIC50,[2],5.57
same,MIC,[2],6.4 µM
same,pIC50,[3],4.53
same,MIC,[3],61.2 µM
same,pIC50,[4],5.37
same,MIC,[4],15.3 µM
same,pIC50,[5],5.47
same,MIC,[5],10.2 µM
same,pIC50,[6],3.90
same,MIC,[6],163 µM
same,pIC50,[7],3.79
same,pIC50,[8],6.10
same,MIC,[8],5.1 µM
same,pIC50,[9],6.40
same,MIC,[9],1.3 µM
same,pIC50,[10],6.10
same,MIC,[10],6.4 µM
same,pIC50,[11],6.10
same,MIC,[11],5.7 µM
same,pIC50,[12],6.30
same,MIC,[12],1.3 µM
same,pIC50,[13],6.40
same,MIC,[13],0.6 µM
CCCCCCCCCCCC#CCCCCC(=O)O [6-OCTADECYNOIC ACID],pIC50,[1],5.57
same,MFC,[1],11.1 µM
same,MIC,[1],5.6 µM
same,pIC50,[2],5.74
same,MIC,[2],5.6 µM
same,pIC50,[3],5.89
same,MFC,[3],2.8 µM
same,MIC,[3],2.1 µM
same,pIC50,[14],5.92
same,MFC,[14],2.8 µM
same,MIC,[14],2.8 µM
same,pIC50,[15],5.85
same,pIC50,[4],5.20
same,MIC,[4],111 µM
same,pIC50,[6],5.47
same,MIC,[6],5.6 µM
same,pIC50,[7],5.44
same,MIC,[7],16.7 µM
same,pIC50,[8],5.38
same,MIC,[8],13.9 µM
same,pIC50,[9],5.72
same,MIC,[9],11.1 µM
same,pIC50,[10],5.70
same,MFC,[10],11.1 µM
same,MIC,[10],2.8 µM
same,Activity,[16],inactive
same,Activity,[17],inactive
same,Activity,[18],inactive
same,Activity,[19],inactive
same,Activity,[20],inactive
same,Activity,[21],inactive
same,Activity,[22],inactive
same,Activity,[23],inactive
same,pIC50,[11],5.40
same,MIC,[11],27.9 µM
same,Activity,[24],Non-toxic
same,Activity,[25],Non-toxic
same,Activity,[26],Non-toxic
same,Activity,[27],Non-toxic
same,Activity,[28],Non-toxic
same,Activity,[29],Non-toxic
same,Activity,[30],Non-toxic
same,pIC50,[12],6.00
same,MFC,[12],5.6 µM
same,MIC,[12],2.8 µM
same,pIC50,[13],5.52
same,MIC,[13],5.6 µM
same,Activity,[31],inactive
same,Activity,[32],inactive
same,Activity,[33],inactive
same,Activity,[34],inactive
same,Activity,[35],inactive
same,Activity,[36],inactive
same,Activity,[37],inactive
same,pIC50,[38],4.73
same,MIC,[38],178 µM
